For one assay, the system named is Plasmodium falciparum. The experiment in a line: Antimalarial activity against chloroquine-resistant Plasmodium falciparum W2 infected human erythrocytes. It counts as functional, organism-based. An outline of the steps:
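P. falciparum W2 (chloroquine-resistant) grown in human O+ erythrocytes, RPMI 1640 with 10% human plasma. Sorbitol-synchronized trophozoites plated at 2% parasitaemia, 2.5% haematocrit. Molecules dissolved in ethanol, serially diluted in hypoxanthine-free RPMI 1640, chloroquine reference run in parallel. Growth read by [³H]hypoxanthine incorporation. IC50 taken relative to drug-free control cultures.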

In assay [1] the test system is Plasmodium berghei. The experiment in a line: Growth inhibition of Plasmodium berghei infected BALB/c mice (Mus musculus) at 20 mg/kg perorallydose. Format: functional, NK65. More on the design: scale not given: the % may be the effect or the level left. Particulars: route oral. An outline of the steps: (§1)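 Balb/c mice infected with blood-stage P. berghei, 6 per group, given 20 mg/kg orally or subcutaneously. Controls were untreated or saline-treated mice, plus mice given non-curative chloroquine. Blood smears were methanol-fixed and Giemsa-stained, and parasitaemia was counted in 1000 to 6000 erythrocytes. Percent reduction of parasite growth is relative to non-treated mice at day 7 post-inoculation.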

Assay [2] relates to Plasmodium berghei. Description: Growth inhibition of Plasmodium berghei infected BALB/c mice (Mus musculus) at 20 mg/kg subcutaneous dose. It counts as functional, NK65. Set-up: scale not given: the % may be the effect or the level left. The essentials:
as §1

The subject of assay [3] is Plasmodium berghei. Description: Growth inhibition of Plasmodium berghei in BALB/c mice (Mus musculus) at 15 mg/kg peroral dose. More on the design: scale not given: the % may be the effect or the level left. Particulars: route oral. Format: functional, NK65.
The test system of assay [4] is Plasmodium berghei. The experiment in a line: Growth inhibition of Plasmodium berghei infected BALB/c mice (Mus musculus) at 15 mg/kg subcutaneous dose. It counts as functional, NK65. More on the design: scale not given: the % may be the effect or the level left.

Each structure is given as a SMILES string. ≈ marks a conversion by molar mass, not a printed value.

In the case of `COc1ccc(C2=NN(c3ccnc4cc(Cl)ccc34)C(O)(C(F)(F)F)C2)cc1` (stereo not given), the IC50 (in general, the midpoint of a concentration-inhibition curve) in the assay on Plasmodium falciparum was above 50 µg/mL. In the case of `FC(F)(F)c1cc(-c2ccccc2)nn1-c1ccnc2cc(Cl)ccc12`, 9.53 µg/mL (≈ 25.5 µM) corresponded to half-maximal inhibition with Plasmodium falciparum (IC50). With `OC1(C(F)(F)F)CC(c2ccc(Br)cc2)=NN1c1ccnc2cc(Cl)ccc12` (stereo not given), the values for the Activity in the assay with Plasmodium berghei [1] and in the assay on Plasmodium berghei [2] were 0% and 82%, respectively. This compound showed an IC50 with Plasmodium falciparum of 1.55 µg/mL (≈ 3.29 µM). Take `Cc1ccc(C2=NN(c3ccnc4cc(Cl)ccc34)C(O)(C(F)(F)F)C2)cc1` (stereo not given): the IC50 with Plasmodium falciparum was found to be 3.04 µg/mL (≈ 7.49 µM). Same read-out and setting: the result for `Fc1ccc(-c2cc(C(F)(F)F)n(-c3ccnc4cc(Cl)ccc34)n2)cc1` reads 27.6 µg/mL (≈ 70.5 µM); that for `OC1(C(F)(F)F)CC(c2ccc(F)cc2)=NN1c1ccnc2cc(Cl)ccc12` (stereo not given), 2.13 µg/mL (≈ 5.2 µM); that for `OC1(C(F)(F)F)CC(c2ccc(-c3ccccc3)cc2)=NN1c1ccnc2cc(Cl)ccc12` (stereo not given), 2.12 µg/mL (≈ 4.53 µM). As to `Cc1ccc(-c2cc(C(F)(F)F)n(-c3ccnc4cc(Cl)ccc34)n2)cc1`, in the assay on Plasmodium falciparum, the IC50 is above 50 µg/mL. The same measure, in the same setting: the value for `FC(F)(F)c1cc(-c2ccc(Cl)cc2)nn1-c1ccnc2cc(Cl)ccc12` was above 50 µg/mL; that for `COc1ccc(-c2cc(C(F)(F)F)n(-c3ccnc4cc(Cl)ccc34)n2)cc1` was above 50 µg/mL. Compound `O=[N+]([O-])c1ccc(-c2cc(C(F)(F)F)n(-c3ccnc4cc(Cl)ccc34)n2)cc1` gave an IC50 in the assay with Plasmodium falciparum above 50 µg/mL. The same measure, in the same setting: the result for `FC(F)(F)c1cc(-c2ccc(-c3ccccc3)cc2)nn1-c1ccnc2cc(Cl)ccc12` reads 18.5 µg/mL (≈ 41.2 µM); that for `O=[N+]([O-])c1ccc(C2=NN(c3ccnc4cc(Cl)ccc34)C(O)(C(F)(F)F)C2)cc1` (stereo not given), 5.71 µg/mL (≈ 13.1 µM). `CCN(CC)CCCC(C)Nc1ccnc2cc(Cl)ccc12` (stereo not given) [CHLOROQUINE]: the Activity in the assay with Plasmodium berghei [3] turned out to be 53%; in the assay with Plasmodium berghei [4], 100%. In the case of `OC1(C(F)(F)F)CC(c2ccccc2)=NN1c1ccnc2cc(Cl)ccc12` (stereo not given), the Activity in the assay with Plasmodium berghei [1] and with Plasmodium berghei [2] was 0% each time. For the same compound, the IC50 in the assay on Plasmodium falciparum stood at 1.39 µg/mL (≈ 3.55 µM). As to `Cc1cc(C(F)(F)F)n(-c2ccnc3cc(Cl)ccc23)n1`, the IC50 in the assay with Plasmodium falciparum stood at 4.29 µg/mL (≈ 13.8 µM). For the compound `OC1(C(F)(F)F)CC(c2ccc(Cl)cc2)=NN1c1ccnc2cc(Cl)ccc12` (stereo not given), the Activity with Plasmodium berghei [1] turned out to be 0%; in the assay on Plasmodium berghei [2], 47%. Further, the IC50 in the assay on Plasmodium falciparum was found to be 1.69 µg/mL (≈ 3.97 µM).

Take `FC(F)(F)c1cc(-c2ccc(Br)cc2)nn1-c1ccnc2cc(Cl)ccc12`: the IC50 in the assay with Plasmodium falciparum was above 50 µg/mL.

The values are drawn from ChEMBL document CHEMBL1149438, “Antimalarial activity of 4-(5-trifluoromethyl-1H-pyrazol-1-yl)-chloroquine analogues” (Bioorg Med Chem Lett, 2006).
